Here are results for 30 compounds from ChEMBL document CHEMBL1828516, “Discovery of novel alkylated (bis)urea and (bis)thiourea polyamine analogues with potent antimalarial activities” (J Med Chem, 2011).

In general, pIC50 refers to the IC50 on a negative log10 scale, so that one unit is a factor of ten. The low end stands for a high IC50, the high end for a low IC50. In general, GI50 refers to the concentration giving 50% growth inhibition. A higher GI50 goes with lower sensitivity of the cells.

pIC50: −log10 of the molar value. Activity calls are given as the source filed them. The calls are words filed in the database; no cut-off is given here.

The test system of series [1] is Plasmodium falciparum. The series can be described thus: Antimalarial activity against […] Plasmodium falciparum HB3 infected in human erythrocytes after 96 hrs by SYBR Green I-based fluorescence assay. It counts as functional, organism-based. The settings on record: HB3, 96 h. In a few lines:
(§1)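 Ring-stage cultures synchronized with 10% D-sorbitol, grown in O+ human erythrocytes in RPMI-1640 with HEPES, hypoxanthine, glucose, gentamycin and Albumax II under 5% CO2/5% O2/90% N2 at 37°C. Compounds in DMSO (<0.013%), serially diluted, added at 1% parasitemia, 2% hematocrit. Static 96 h incubation, then SYBR Green I lysis buffer for 1 h in dark. Fluorescence at ex 485/em 538 nm.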

Series [2] deals with Plasmodium falciparum. Briefly: Antimalarial activity against drug-sensitive Plasmodium falciparum 3D7 infected in human erythrocytes after 96 hrs by SYBR Green I-based fluorescence assay. It counts as functional, organism-based. The settings on record: 3D7, 96 h. In a few lines: as §1
Series [3] has as its system Plasmodium falciparum. The series can be described thus: Antimalarial activity against Plasmodium falciparum 3D7 infected in human erythrocytes assessed as decrease in parasitemia at 2 times IC50 after 72 hrs by giemsa staining method. It is filed as functional, organism-based. In a few lines:
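P. falciparum 3D7 in O+ human erythrocytes, treated at 2xIC50 for 72 h. Parasitemia scored microscopically on Giemsa-stained smears, counting 100 parasites per slide 10x, alongside SYBR Green I DNA quantitation. Parasitemia compared at 0 h and 72 h. Three independent experiments in triplicate, mean ± S.E.; Student t-test, P<0.05.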

Series [4] deals with Plasmodium falciparum. Briefly: Antimalarial activity against Plasmodium falciparum assessed as reduction in >2N schizont stage parasites at 2 times IC50 after 72 hrs by FITC-SYBR Green I-based flow cytometry. It is filed as functional, organism-based.
Series [5] deals with Plasmodium falciparum. Briefly: Antimalarial activity against antifolate-resistant Plasmodium falciparum W2 infected in human erythrocytes after 96 hrs by SYBR Green I-based fluorescence assay. It counts as functional, organism-based. The settings on record: W2, 96 h. A digest of the protocol: as §1
Series [6] can be described thus: Selectivity index, ratio of GI50 for human HepG2 cells to IC50 for Plasmodium falciparum 3D7. It counts as functional.
The subject of series [7] is Plasmodium falciparum. The series can be described thus: Antimalarial activity against Plasmodium falciparum assessed as increase in 1N ring or trophozoite stage parasites at 2 times IC50 after 72 hrs by FITC-SYBR Green I-based flow cytometry. It is filed as functional, organism-based. For orientation: A flow cytometer gives signals particle by particle.
For series [8], the system named is Plasmodium falciparum. The series can be described thus: Antimalarial activity against Plasmodium falciparum assessed as reduction in 2N schizont stage parasites at 2 times IC50 after 72 hrs by FITC-SYBR Green I-based flow cytometry. It is filed as functional, organism-based.
Series [9] has as its system Plasmodium falciparum. Briefly: Resistance ratio of IC50 for Plasmodium falciparum W2 to IC50 for Plasmodium falciparum 3D7. It counts as functional. A digest of the protocol:
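Ratio of W2 IC50 to 3D7 IC50, both from the 96 h SYBR Green I fluorescence assay.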

A further series has as its system HepG2. Briefly: Cytotoxicity against human HepG2 cells after 48 hrs by lactate dehydrogenase assay. It counts as cell-based. The note with it: hepg2, 48 h. A digest of the protocol:
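HepG2 cells in DMEM with 10% heat-inactivated FBS, 37°C, 5% CO2. Cells pelleted at 250xg, supernatant LDH activity read colorimetrically as NADH at 450 nm after 30 min at room temperature. Duplicate, at least two biological repeats, mean ± S.E.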

In series [10] the test system is Plasmodium falciparum. The series can be described thus: Antimalarial activity against Plasmodium falciparum assessed as inhibition of DNA replication at 2 times IC50 after 72 hrs by FITC-SYBR Green I-based flow cytometry. It is filed as functional, organism-based.

For `O=C(NCCCNCCCCNCCCNC(=O)NCCC(c1ccccc1)c1ccccc1)NCCC(c1ccccc1)c1ccccc1`, the figures for the pIC50 in the series on Plasmodium falciparum [1] and in the series on Plasmodium falciparum [2] were 6.29 and 6.18, respectively.

Consider `S=C(NCCCNCCCCCCNCCCNC(=S)Nc1ccccc1)Nc1ccccc1`, for which, in the series on Plasmodium falciparum [2], the pIC50 was 6.07.

Consider `O=C(NCCCNCCCCNCCCNC(=O)NCc1ccccc1)NCc1ccccc1`, for which the pIC50 with Plasmodium falciparum [1] is under 6.00; with Plasmodium falciparum [2] it was 5.46.

In the case of `Cl.Cl.O=C(NCCCNCCCCCCCNCCCNC(=O)NC(c1ccccc1)c1ccccc1)NC(c1ccccc1)c1ccccc1`, the result in the series with Plasmodium falciparum [3], in the series on Plasmodium falciparum [4], in the series with Plasmodium falciparum [7] and with Plasmodium falciparum [8] was Active. In addition, the pIC50 in the series with Plasmodium falciparum [5] was 6.66; in the series on Plasmodium falciparum [2], 6.88. The “Selectivity Index” value in series [6] is given as over 1500. The “Ratio IC50” value in the series on Plasmodium falciparum [9] is 1.7. In the series with HepG2, this compound showed a GI50 of over 200000 nM. Further, the “DNA replication inhibition (active/inactive)” value in the series with Plasmodium falciparum [10] is “Active”.

As for `CC(=N)NCCCNCCCCNCCCNC(C)=N`, the pIC50 in the series with Plasmodium falciparum [1] was 4.85; with Plasmodium falciparum [2], 4.10.

With `S=C(NCCCNCCCCNCCCNC(=S)NC(c1ccccc1)c1ccccc1)NC(c1ccccc1)c1ccccc1`, the pIC50 in the series with Plasmodium falciparum [1] is 6.50; in the series on Plasmodium falciparum [2], 6.36.

Compound `CC(=N)NCCCNCCCCCCCNCCCNC(C)=N` gave a pIC50 with Plasmodium falciparum [1] of 4.15.

Regarding `Cl.Cl.O=C(NCCCNCCCCCCNCCCNC(=O)Nc1ccccc1)Nc1ccccc1`, the outcome in the series on Plasmodium falciparum [3], in the series on Plasmodium falciparum [4], in the series with Plasmodium falciparum [7] and in the series with Plasmodium falciparum [8] was Active. Moreover, the pIC50 in the series with Plasmodium falciparum [5] is 7.59; in the series with Plasmodium falciparum [2] it was 7.06. The “Selectivity Index” value in [6] is recorded as 7038. The “Ratio IC50” value in the series with Plasmodium falciparum [9] was 0.3. Besides, it took 619000 nM to inhibit growth in the series with HepG2 by half (GI50). The “DNA replication inhibition (active/inactive)” value in the series on Plasmodium falciparum [10] is “Active”.

Turning to `Cl.Cl.O=C(NCCCNCCCCCCCNCCCNC(=O)NCC(c1ccccc1)c1ccccc1)NCC(c1ccccc1)c1ccccc1`, the result in the series on Plasmodium falciparum [3], in the series on Plasmodium falciparum [4], with Plasmodium falciparum [7] and in the series with Plasmodium falciparum [8] was Active. Also, the values for the pIC50 with Plasmodium falciparum [5] and in the series on Plasmodium falciparum [2] were 6.85 and 7.00, respectively. Moreover, the “Selectivity Index” value in series [6] was found to be 338. Further, the “Ratio IC50” value in the series with Plasmodium falciparum [9] was 1.4. The GI50 in the series on HepG2 turned out to be 33800 nM. In the series with Plasmodium falciparum [10], the “DNA replication inhibition (active/inactive)” value was “Active”.

As to `S=C(NCCCNCCCNCCCNC(=S)NCCC(c1ccccc1)c1ccccc1)NCCC(c1ccccc1)c1ccccc1`, the pIC50 was 5.78 with Plasmodium falciparum [1] and 5.84 with Plasmodium falciparum [2].

Take `O=C(NCCCNCCCNCCCNC(=O)NCCC(c1ccccc1)c1ccccc1)NCCC(c1ccccc1)c1ccccc1`: the pIC50 in the series on Plasmodium falciparum [2] is 6.19.

In the case of `S=C(NCCCNCCCCNCCCNC(=S)NCCC(c1ccccc1)c1ccccc1)NCCC(c1ccccc1)c1ccccc1`, the pIC50 in the series on Plasmodium falciparum [1] is 5.99; in the series with Plasmodium falciparum [2], 6.28.

`Cl.Cl.S=C(NCCCNCCCCCCCNCCCNC(=S)NCCC(c1ccccc1)c1ccccc1)NCCC(c1ccccc1)c1ccccc1`: the values for the pIC50 in the series on Plasmodium falciparum [1], with Plasmodium falciparum [5] and in the series with Plasmodium falciparum [2] were 6.59, 6.83 and 6.60, respectively. Also, the outcome with Plasmodium falciparum [3], in the series with Plasmodium falciparum [4], with Plasmodium falciparum [7] and with Plasmodium falciparum [8] was Active. In series [6], the “Selectivity Index” value was found to be 97. For the same compound, in the series on Plasmodium falciparum [9], the “Ratio IC50” value is on record as 0.58. Further, in the series with HepG2, the GI50 is 24500 nM. The “DNA replication inhibition (active/inactive)” value with Plasmodium falciparum [10] is “Active”.

For the compound `O=C(NCCCNCCCCNCCCNC(=O)NCC(c1ccccc1)c1ccccc1)NCC(c1ccccc1)c1ccccc1`, the pIC50 with Plasmodium falciparum [2] is 6.39.

Take `O=C(NCCCNCCCCNCCCNC(=O)NC(c1ccccc1)c1ccccc1)NC(c1ccccc1)c1ccccc1`: the pIC50 with Plasmodium falciparum [2] is 6.16. Against the preceding compound, the pIC50 is 0.23 log units lower.

`CCNC(=O)NCCCNCCCCCCNCCCNC(=O)NCC` showed a pIC50 in the series on Plasmodium falciparum [2] of under 4.82.

Consider `Cl.Cl.S=C(NCCCNCCCCCCNCCCNC(=S)NC(c1ccccc1)c1ccccc1)NC(c1ccccc1)c1ccccc1`, for which the result with Plasmodium falciparum [3], in the series with Plasmodium falciparum [4], with Plasmodium falciparum [7] and with Plasmodium falciparum [8] was Active. The values for the pIC50 in the series on Plasmodium falciparum [5] and in the series with Plasmodium falciparum [2] were 6.59 and 6.68, respectively. Further, the “Selectivity Index” value in series [6] is over 500. Further, in the series on Plasmodium falciparum [9], the “Ratio IC50” value is reported as 1.2. The compound further came in with a GI50 in the series with HepG2 of over 200000 nM. In addition, the “DNA replication inhibition (active/inactive)” value with Plasmodium falciparum [10] was “Active”.

Regarding `CC(=N)NCCCNCCCNCCCNC(C)=N`, the pIC50 in the series with Plasmodium falciparum [1] is 3.96; with Plasmodium falciparum [2], 3.83.

For `S=C(NCCCNCCCCCCNCCCNC(=S)NCC(c1ccccc1)c1ccccc1)NCC(c1ccccc1)c1ccccc1`, the pIC50 with Plasmodium falciparum [2] is 6.36.

Turning to `CCCNC(=O)NCCCNCCCCCCNCCCNC(=O)NCCC`, the pIC50 with Plasmodium falciparum [2] is 4.85. This pIC50 lies 1.51 log units lower than the previous one.

With `Cl.Cl.O=C(NCCCNCCCCCCCNCCCNC(=O)NCCC(c1ccccc1)c1ccccc1)NCCC(c1ccccc1)c1ccccc1`, the pIC50 is 6.70 in the series with Plasmodium falciparum [1], 6.79 with Plasmodium falciparum [5] and 6.84 in the series on Plasmodium falciparum [2]. For the same compound, the outcome in the series on Plasmodium falciparum [3], in the series on Plasmodium falciparum [4], in the series with Plasmodium falciparum [7] and in the series with Plasmodium falciparum [8] was Active. The “Selectivity Index” value in series [6] is reported as 166. In addition, the “Ratio IC50” value with Plasmodium falciparum [9] was 1.13. Further, the GI50 in the series with HepG2 was found to be 23900 nM. The “DNA replication inhibition (active/inactive)” value with Plasmodium falciparum [10] was “Active”.

For the compound `CCCNC(=S)NCCCNCCCCCCNCCCNC(=S)NCCC`, the pIC50 with Plasmodium falciparum [2] is 6.37.

Regarding `Cl.Cl.S=C(NCCCNCCCCCCNCCCNC(=S)NCc1ccccc1)NCc1ccccc1`, the result in the series on Plasmodium falciparum [3], with Plasmodium falciparum [4], in the series on Plasmodium falciparum [7] and with Plasmodium falciparum [8] was Active. Moreover, the figures for the pIC50 in the series on Plasmodium falciparum [5] and in the series with Plasmodium falciparum [2] were 6.70 and 6.97, respectively. Further, the “Selectivity Index” value in [6] is recorded as over 1500. Further, the “Ratio IC50” value with Plasmodium falciparum [9] is 1.9. Besides, the GI50 in the series with HepG2 was over 200000 nM. For the same compound, the “DNA replication inhibition (active/inactive)” value in the series on Plasmodium falciparum [10] is “Active”.

As for `S=C(NCCCNCCCCCCNCCCNC(=S)NCCC(c1ccccc1)c1ccccc1)NCCC(c1ccccc1)c1ccccc1`, the pIC50 with Plasmodium falciparum [2] was 6.51.

`S=C(NCCCNCCCCNCCCNC(=S)NCC(c1ccccc1)c1ccccc1)NCC(c1ccccc1)c1ccccc1`: the values for the pIC50 in the series with Plasmodium falciparum [1], in the series with Plasmodium falciparum [5] and with Plasmodium falciparum [2] were 6.77, 6.70 and 6.48, respectively. Moreover, the result in the series on Plasmodium falciparum [3], in the series with Plasmodium falciparum [4], in the series on Plasmodium falciparum [7] and with Plasmodium falciparum [8] was Active. Also, it took 18900 nM to inhibit growth in the series with HepG2 by half (GI50). Also, in the series on Plasmodium falciparum [10], the “DNA replication inhibition (active/inactive)” value was “Active”.

Take `S=C(NCCCNCCCCCCCNCCCNC(=S)NC(c1ccccc1)c1ccccc1)NC(c1ccccc1)c1ccccc1`: the figures for the pIC50 in the series on Plasmodium falciparum [1] and in the series with Plasmodium falciparum [2] were 6.86 and 6.19, respectively.

In the series on Plasmodium falciparum [2], `O=C(NCCCNCCCCCCNCCCNC(=O)NCc1ccccc1)NCc1ccccc1` had a pIC50 of 6.47.

Consider `CCNC(=S)NCCCNCCCCCCNCCCNC(=S)NCC`, for which, in the series on Plasmodium falciparum [2], the pIC50 is 5.87.

As for `S=C(NCCCNCCCNCCCNC(=S)NC(c1ccccc1)c1ccccc1)NC(c1ccccc1)c1ccccc1`, the pIC50 in the series on Plasmodium falciparum [1] was 6.12; in the series with Plasmodium falciparum [2], 5.97.

As to `S=C(NCCCNCCCNCCCNC(=S)NCC(c1ccccc1)c1ccccc1)NCC(c1ccccc1)c1ccccc1`, the results for the pIC50 with Plasmodium falciparum [1] and in the series on Plasmodium falciparum [2] were 6.15 and 5.88, respectively.
